ChEMBL document CHEMBL3112585, “Inhibition of reverse transcriptase and Taq DNA polymerase by compounds possessing the coumarin framework” (Bioorg Med Chem Lett, 2014)
Calls of active or inactive are those of the source. The rule behind the calls is not given here.

Key:
[1] = target: DNA polymerase I, thermostable (Thermus aquaticus) (UniProt P19821); assay: (§1) Inhibition of Thermus aquaticus taq DNA polymerase by PCR analysis
In short: (§2)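 PCR with 2.5 U Taq polymerase in 40 mM Tris-acetate pH 8.3, 15 mM MgCl2, […], 2.5 mM each dNTP; compounds in DMSO at varying concentrations. 35 cycles: 95 °C 1 min, anneal 56 °C, extend 72 °C 90 s. Ethidium bromide-stained gel band intensities scanned; IC50 = concentration inhibiting activity 50%.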

[2] = target: DNA polymerase I, thermostable (Thermus aquaticus, UniProt P19821); assay: as §1; in short: as §2
DNA polymerase I, thermostable, sequence (P19821 whole entry): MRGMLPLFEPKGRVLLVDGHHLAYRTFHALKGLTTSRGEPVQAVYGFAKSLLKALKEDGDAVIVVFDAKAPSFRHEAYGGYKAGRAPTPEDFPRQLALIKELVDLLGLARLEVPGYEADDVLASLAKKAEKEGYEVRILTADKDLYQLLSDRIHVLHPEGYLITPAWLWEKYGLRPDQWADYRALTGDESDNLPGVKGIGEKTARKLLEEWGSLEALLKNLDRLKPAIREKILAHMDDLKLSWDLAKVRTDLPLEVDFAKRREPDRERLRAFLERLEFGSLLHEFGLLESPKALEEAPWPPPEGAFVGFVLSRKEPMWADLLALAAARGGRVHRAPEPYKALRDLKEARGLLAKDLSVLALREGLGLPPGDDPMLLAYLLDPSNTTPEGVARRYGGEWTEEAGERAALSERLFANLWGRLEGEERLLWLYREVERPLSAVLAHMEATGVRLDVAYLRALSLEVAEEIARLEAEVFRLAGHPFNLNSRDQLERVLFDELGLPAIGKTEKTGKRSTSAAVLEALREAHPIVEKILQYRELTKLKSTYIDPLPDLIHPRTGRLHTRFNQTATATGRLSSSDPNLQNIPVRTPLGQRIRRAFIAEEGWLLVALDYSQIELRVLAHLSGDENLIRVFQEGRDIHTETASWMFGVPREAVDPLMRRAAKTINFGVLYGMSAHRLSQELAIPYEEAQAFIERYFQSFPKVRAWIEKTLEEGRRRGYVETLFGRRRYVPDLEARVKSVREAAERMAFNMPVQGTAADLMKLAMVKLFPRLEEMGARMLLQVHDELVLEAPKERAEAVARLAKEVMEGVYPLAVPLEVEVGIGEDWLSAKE

[3] = Inhibition of MMLV reverse transcriptase using desoxynucleotide triphosphate as substrate after 10 mins by RT-PCR analysis; set-up: species or system Moloney murine leukemia virus
In short: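 Reverse transcription mix: 1 µg RNA in commercial buffer, 2.0 U MMLV-RT, 20 µM random primers, 1.0 mM each dNTP; compounds (DMSO) added at varying concentrations during RT step. Heated 70 °C 10 min, then incubated 1 h at […]. Products on ethidium bromide-stained agarose gel, band intensities quantified by scanning; IC50 = concentration giving 50% inhibition.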

DNA polymerase I, thermostable (Thermus aquaticus), sequence (P19821 whole entry): as above

In the case of CC(C)(O)C(=O)COc1c2c(cc3oc(=O)ccc13)OCO2, the inhibition [1] is reported as “inactive”.

An IC50 [2] of 57.9 µM was found for CC(C)(O)C(Br)COc1c2c(cc3oc(=O)ccc13)OCO2 (stereo unspecified) in this work.

In the case of CC(C)(O)C(O)COc1c2c(cc3oc(=O)ccc13)OCO2 (stereo unspecified), the inhibition [1] is reported as “inactive”.

In the case of C/C(C=O)=C\COc1c2c(cc3oc(=O)ccc13)OCO2, the inhibition [1] is reported as “inactive”.

In the case of COc1cc2c(c3oc(=O)ccc13)OCO2, the inhibition [1] is reported as “inactive”.

With O=c1ccc2ccccc2o1 [COUMARIN] the IC50 [3] was 38.6 µM and the inhibition [1] was “inactive”.

For C=CCc1c(O)c2ccccc2oc1=O, the IC50 [3] was 51 µM and the inhibition [1] was “inactive”.

With CC(C)=CCOc1c2c(cc3oc(=O)ccc13)OCO2 the inhibition [1] was “inactive”.

An IC50 [2] of 48.1 µM was found for C/C(=C\COc1c2c(cc3oc(=O)ccc13)OCO2)CO in this work.
